Bioassay records from PubChem.
M5 antag = human M5 muscarinic receptor antagonists, primary screen, CHO cells, Fluo-8 calcium fluorescence; CHO-hM5 cells, ACh EC80; inhibition, % at 3 µM; 0.59% of 360,000 active; AID 624040, 2012;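 active = inhibition above a per-plate cutoff, the mean of that plate's test compounds plus 3 SD, cut at about 27% in these data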
Target sequence (P08912 whole entry, looked up): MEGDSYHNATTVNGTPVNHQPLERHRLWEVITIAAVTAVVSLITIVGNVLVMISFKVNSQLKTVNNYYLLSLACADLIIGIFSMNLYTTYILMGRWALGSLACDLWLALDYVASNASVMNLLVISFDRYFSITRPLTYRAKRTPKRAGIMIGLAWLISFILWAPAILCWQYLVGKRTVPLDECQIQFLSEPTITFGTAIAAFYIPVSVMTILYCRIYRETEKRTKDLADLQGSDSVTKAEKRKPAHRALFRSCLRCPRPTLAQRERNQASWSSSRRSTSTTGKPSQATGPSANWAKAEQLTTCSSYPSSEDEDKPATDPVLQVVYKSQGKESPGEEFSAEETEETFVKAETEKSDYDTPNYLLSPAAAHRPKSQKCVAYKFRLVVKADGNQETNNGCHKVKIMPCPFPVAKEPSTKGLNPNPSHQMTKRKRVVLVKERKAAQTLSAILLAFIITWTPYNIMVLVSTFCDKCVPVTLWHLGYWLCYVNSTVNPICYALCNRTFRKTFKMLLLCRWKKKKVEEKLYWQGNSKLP
CHRM4 agonist = human M4 muscarinic receptor agonists, primary screen, CHO-K1 cells, Fluo-8 calcium fluorescence; 0.14% of 360,000 active; Muscarinic acetylcholine receptor M4 (Homo sapiens), P08173; activation, % at 3 µM; CHO-K1 hM4/Gqi5; vehicle 0%, full acetylcholine response 100%; AID 624127, 2012;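 active = activation above the run mean over all test wells plus 3 SD, cut at about 32% in these data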;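 also: peak over basal fluorescence ratio per well then scaled between controls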
CHRM4 PAM = human M4 muscarinic receptor positive allosteric modulators, primary screen, CHO-K1 cells, Fluo-8 calcium fluorescence; AID 624126, 2012; CHO-K1 hM4/Gqi5, ACh EC20; 0% = ACh EC20, 100% = maximal ACh; Muscarinic acetylcholine receptor M4 (Homo sapiens), P08173; 0.4% of 360,000 active; activation, % at 3 µM;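 active = activation above its plate's cutoff, the mean activation of sample wells plus 3 SD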
M5 ag = human M5 muscarinic receptor agonists, primary screen, CHO-K1 cells, Fluo-8 calcium fluorescence; Muscarinic acetylcholine receptor M5 (Homo sapiens), P08912; 0.19% of 360,000 active; CHO-K1 hM5 cells; 0% DMSO wells, 100% maximal acetylcholine response; AID 624037, 2012; activation, % at 3 µM;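 active = activation above the run's mean over test compounds plus 3 SD, cut at about 23% in these data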;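 also: signal is peak over basal fluorescence ratio across the kinetic read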
CHRM5 PAM = human M5 muscarinic receptor positive allosteric modulators, primary screen, CHO-K1 cells, Fluo-8 calcium fluorescence | Muscarinic acetylcholine receptor M5 (Homo sapiens), P08912 | CHO-K1 hM5, ACh EC20 PAM; 0% = ACh EC20, 100% = ACh EC100 | activation, % at 3 µM | 0.3% of 360,000 active;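 active = activation above the run cutoff, the mean activation of all test compounds plus 3 SD, cut at about 18% in these data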
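system = human M5 receptor in CHO-K1 cells | reagent = EC20 acetylcholine as agonist stimulus | compound dosing = single-point, 3 µM nominal | incubation = Fluo-8 loading 80 min at 37 °C plus 30 min room temperature | detection = Fluo-8 calcium dye fluorescence, kinetic read | benchmarks = low control EC20 acetylcholine (0%), high control EC100 acetylcholine (100%)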
CHRM4 antagonist = human M4 muscarinic receptor antagonists, primary screen, CHO cells, Fluo-8 calcium fluorescence; CHO-hM4 cells, ACh EC80; inhibition, % at 3 µM; 0.73% of 360,000 active; AID 624125, 2012;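 active = inhibition above its plate's cutoff, the mean inhibition of sample wells plus 3 SD, cut at about 27% in these data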
Large screens that a line does not name were inactive. A selection: hits, their analogues and other compounds. The true share with any hit is near 1.9%.

CN[C@H]1C[C@H]2c3[nH]c4ccc(-c5ccc(OC)cc5)cc4c3CCN2C(=O)[C@H]1[C@H](C)O	none
C=C1CC2C(CCC3(C)C2CCC3(O)C(C)=O)C2(C)CCC(=O)C=C12 (stereo not given)	none
CC(C)Cc1ccc([C@H](C)C(=O)O)cc1	none
COc1cc2cc(C(c3nnnn3C3CCCC3)N(C)C3CCCCC3)c(=O)[nH]c2cc1OC (stereo not given)	none
COc1ccc(N2C(=O)c3ccc(C(=O)Nc4ccccc4O)cc3C2=O)cc1	none
CCOC(=O)Cc1nn(Cc2ccccc2)c(=O)c2ccccc12	none
COc1cc(/C=C2/SC(=S)N(Cc3ccccc3)C2=O)ccc1O	M5 ag 23
O=C(NNc1ccnc2cc(Cl)ccc12)C1CCCCC1	M5 antag 31
CCCCCCCCN1C(=O)[C@H](CC(=O)NCCc2ccccc2OC)C[C@@]2(C(=O)OC)CC(C)(C)CC=C12	none
Cc1ccccc1NC(=O)Nc1nc(C(N)Cc2ccccc2)cs1 (stereo not given)	CHRM4 agonist 36.3
CC1=C(C(=O)N2CCCCCC2)CC(CC(=O)NCCCCc2ccccc2)C(=O)N1Cc1ccccc1 (stereo not given)	none
COC(=O)CC1=Nc2ccccc2NC(=O)C1	none
CC1CCCC(C)N1C(=O)CN1C(=O)C(C)(C)Oc2ccc(C(=O)NC3CCCC3)cc21 (stereo not given)	CHRM4 antagonist 26
c1ccc(OCc2ccc(CCCN3CCOCC3)cc2)cc1	none
Cc1nccc(-c2sc(-c3cccs3)nc2C)n1	CHRM4 PAM 68.7
O=C(Nc1ccc(Cl)cc1)Nc1nnc(CSc2ccc(Cl)cc2)s1	none
Nc1ccc2cc3[nH]c4cc(N)ccc4c3nc2c1	M5 antag 68, M5 ag 101, CHRM4 antagonist 32
Cc1ccc(C2(C)NC(=O)N(CC(=O)Nc3cc(S(=O)(=O)N(C)C)ccc3C)C2=O)cc1 (stereo not given)	none
Cc1cc(N2C(=O)C(O)=C(C(=O)c3cccs3)C2c2ccc(F)cc2)no1 (stereo not given)	CHRM5 PAM 19.3
C[C@@H]1CN([C@@H](C)CO)C(=O)c2cc(NC(=O)Nc3ccccc3)ccc2O[C@@H](C)CCCCO[C@H]1CN(C)C(=O)Nc1ccc(C(F)(F)F)cc1	none
CC(C)(C)c1ccc(-c2cn(-c3ccc(Br)cc3)c3[n+]2CCCS3)cc1	M5 antag 58.3, CHRM4 antagonist 50.3
CCC(C)N(CCNC(=O)CC1Oc2ccc(C)cc2NC1=O)C1CCCCC1 (stereo not given)	CHRM4 antagonist 71.3
CCC(=O)c1ccc(OC(=O)c2ccc(Br)o2)cc1	CHRM4 agonist 33.0, M5 ag 35.6
CN1CCC(N2CCN(C3CN(CCc4ccccc4)S(=O)(=O)C3)CC2)CC1 (stereo not given)	none
CC(Sc1ccccc1)C(=O)N/N=C/c1cccnc1 (stereo not given)	none
COC(=O)[C@@]1(Sc2ccc(C)cc2)CC(=O)N(c2ccc(Cl)cc2)[C@@H]1c1ccccc1	none
O=C(c1ccccc1F)N1CCC2CC1c1cc(N3CCCCC3)ccc12 (stereo not given)	none
COC(=O)CNC(=S)NC(=O)c1ccc(C(C)(C)C)cc1	CHRM4 antagonist 27
COc1ccc(CN(C)C(=O)c2cccc(Oc3ccccc3)c2)c(OC)c1OC	M5 antag 29.8
O=C1CCCCC1C(O)(C(=O)c1ccccc1)c1ccccc1 (stereo not given)	none
CC(=NNC(=S)N1CCN(c2ccccn2)CC1)c1ccccn1	none
CC1(c2nnnn2-c2ccc3c(c2)OCCO3)CCC(=O)N1CCCn1ccnc1 (stereo not given)	none
